In ChEMBL document CHEMBL1926577, “Novel 1,3,4-heterodiazole analogues: synthesis and in-vitro antitumor activity” (2012):

Assays:
Format in all cases: functional
HL-60(TB) = experiment: Growth inhibition of human HL-60(TB) cells at 10 uM after 48 hrs by coulter counter method; details: HL-60, 48 h, read-out: GI
Method in brief: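 Single-dose screen on the NCI 60-line panel (leukemia subpanel). Compound is dissolved in DMSO and diluted in PBS, with final DMSO below 1%. Duplicate wells hold 6 × 10⁴ cells/ml at 37 °C, 5% CO₂, for 48 h. Cells are counted by Coulter counter after 10-fold saline dilution. Read-out is percent growth versus PBS/DMSO controls, expressed as % growth inhibition.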

NCI/ADR-RES = experiment: Growth inhibition of human NCI/ADR-RES cells at 10 uM after 48 hrs by coulter counter method; details: read-out: GI
Method in brief: (§1)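 NCI 60-cell-line panel, single dose. Compound dissolved first in DMSO, then diluted in phosphate-buffered saline so that every final dilution held under 1% DMSO. Duplicate wells received cells at 6 × 10⁴ cells/ml. Controls held PBS/DMSO at the same dilution. Plates were incubated 48 h at 37 °C under 5% CO₂. Cells were then diluted 10-fold in saline and counted on a Coulter counter, with counts corrected for the dilution. Results are given as percent growth inhibition.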

BT-549 = experiment: Growth inhibition of human BT549 cells at 10 uM after 48 hrs by coulter counter method; details: BT-549, 48 h, read-out: GI; method in brief: as §1
SN12C = experiment: Growth inhibition of human SN12C cells at 10 uM after 48 hrs by coulter counter method; details: read-out: GI; method in brief: as §1
UO-31 = experiment: Growth inhibition of human UO31 cells at 10 uM after 48 hrs by coulter counter method; details: UO-31, 48 h, read-out: GI; method in brief: as §1
UACC-257 = experiment: Growth inhibition of human UACC257 cells at 10 uM after 48 hrs by coulter counter method; details: UACC-257, 48 h, read-out: GI; method in brief: as §1
786-0 = experiment: Growth inhibition of human 786-0 cells at 10 uM after 48 hrs by coulter counter method; details: 786-0, 48 h, read-out: GI; method in brief: as §1
M14 = experiment: Growth inhibition of human M14 cells at 10 uM after 48 hrs by coulter counter method; details: M14, 48 h, read-out: GI; method in brief: as §1
UACC-62 = experiment: Growth inhibition of human UACC62 cells at 10 uM after 48 hrs by coulter counter method; details: UACC-62, 48 h, read-out: GI; method in brief: as §1
SK-MEL-5 = experiment: Growth inhibition of human SK-MEL-5 cells at 10 uM after 48 hrs by coulter counter method; details: SK-MEL-5, 48 h, read-out: GI; method in brief: as §1
A549 = experiment: Growth inhibition of human A549 cells at 10 uM after 48 hrs by coulter counter method; details: A549, 48 h, read-out: GI; method in brief: as §1
SK-MEL-28 = experiment: Growth inhibition of human SK-MEL-28 cells at 10 uM after 48 hrs by coulter counter method; details: SK-MEL-28, 48 h, read-out: GI; method in brief: as §1
HCT-116 = experiment: Growth inhibition of human HCT116 cells at 10 uM after 48 hrs by coulter counter method; details: HCT-116, 48 h, read-out: GI; method in brief: as §1
K562 = experiment: Growth inhibition of human K562 cells at 10 uM after 48 hrs by coulter counter method; details: K562, 48 h, read-out: GI; method in brief: as §1
HT-29 = experiment: Growth inhibition of human HT-29 cells at 10 uM after 48 hrs by coulter counter method; details: HT-29, 48 h, read-out: GI; method in brief: as §1
U-251 = experiment: Growth inhibition of human U251 cells at 10 uM after 48 hrs by coulter counter method; details: U-251, 48 h, read-out: GI; method in brief: as §1
LOX IMVI = experiment: Growth inhibition of human LOXIMVI cells at 10 uM after 48 hrs by coulter counter method; details: read-out: GI; method in brief: as §1
RPMI-8226 = experiment: Growth inhibition of human RPMI8226 cells at 10 uM after 48 hrs by coulter counter method; details: RPMI-8226, 48 h, read-out: GI; method in brief: as §1
NCI-H522 = experiment: Growth inhibition of human NCI-H522 cells at 10 uM after 48 hrs by coulter counter method; details: NCI-H522, 48 h, read-out: GI; method in brief: as §1
ACHN = experiment: Growth inhibition of human ACHN cells at 10 uM after 48 hrs by coulter counter method; details: read-out: GI; method in brief: as §1
SF-268 = experiment: Growth inhibition of human SF268 cells at 10 uM after 48 hrs by coulter counter method; details: SF-268, 48 h, read-out: GI; method in brief: as §1
MDA-MB-468 = experiment: Growth inhibition of human MDA-MB-468 cells at 10 uM after 48 hrs by coulter counter method; details: MDA-MB-468, 48 h, read-out: GI; method in brief: as §1
OVCAR-8 = experiment: Growth inhibition of human OVCAR8 cells at 10 uM after 48 hrs by coulter counter method; details: OVCAR-8, 48 h, read-out: GI; method in brief: as §1
A498 = experiment: Growth inhibition of human A498 cells at 10 uM after 48 hrs by coulter counter method; details: A498, 48 h, read-out: GI; method in brief: as §1
NCI-H23 = experiment: Growth inhibition of human NCI-H23 cells at 10 uM after 48 hrs by coulter counter method; details: NCI-H23, 48 h, read-out: GI; method in brief: as §1
SNB-19 = experiment: Growth inhibition of human SNB19 cells at 10 uM after 48 hrs by coulter counter method; details: SNB-19, 48 h, read-out: GI; method in brief: as §1
T47D = experiment: Growth inhibition of human T47D cells at 10 uM after 48 hrs by coulter counter method; details: read-out: GI; method in brief: as §1
SK-MEL-2 = experiment: Growth inhibition of human SK-MEL-2 cells at 10 uM after 48 hrs by coulter counter method; details: SK-MEL-2, 48 h, read-out: GI; method in brief: as §1
CCRF-CEM = experiment: Growth inhibition of human CCRF-CEM cells at 10 uM after 48 hrs by coulter counter method; details: read-out: GI; method in brief: as §1
PC-3 = experiment: Growth inhibition of human PC3 cells at 10 uM after 48 hrs by coulter counter method; details: PC-3, 48 h, read-out: GI; method in brief: as §1
MCF7 = experiment: Growth inhibition of human MCF7 cells at 10 uM after 48 hrs by coulter counter method; details: MCF7, 48 h, read-out: GI; method in brief: as §1
KM12 = experiment: Growth inhibition of human KM12 cells at 10 uM after 48 hrs by coulter counter method; details: KM12, 48 h, read-out: GI; method in brief: as §1
MOLT-4 = experiment: Growth inhibition of human MOLT4 cells at 10 uM after 48 hrs by coulter counter method; details: MOLT-4, 48 h, read-out: GI; method in brief: as §1
MDA-MB-435 = experiment: Growth inhibition of human MDA-MB-435 cells at 10 uM after 48 hrs by coulter counter method; details: MDA-MB-435, 48 h, read-out: GI; method in brief: as §1
NCI-H226 = experiment: Growth inhibition of human NCI-H226 cells at 10 uM after 48 hrs by coulter counter method; details: NCI-H226, 48 h, read-out: GI; method in brief: as §1
Malme-3M = experiment: Growth inhibition of human MALME-3M cells at 10 uM after 48 hrs by coulter counter method; details: read-out: GI; method in brief: as §1
HCT-15 = experiment: Growth inhibition of human HCT15 cells at 10 uM after 48 hrs by coulter counter method; details: HCT-15, 48 h, read-out: GI; method in brief: as §1
NCI-H322M = experiment: Growth inhibition of human NCI-H322M cells at 10 uM after 48 hrs by coulter counter method; details: read-out: GI; method in brief: as §1
SNB-75 = experiment: Growth inhibition of human SNB75 cells at 10 uM after 48 hrs by coulter counter method; details: SNB-75, 48 h, read-out: GI; method in brief: as §1
IGROV-1 = experiment: Growth inhibition of human IGROV1 cells at 10 uM after 48 hrs by coulter counter method; details: IGROV-1, 48 h, read-out: GI; method in brief: as §1
EKVX = experiment: Growth inhibition of human EKVX cells at 10 uM after 48 hrs by coulter counter method; details: read-out: GI; method in brief: as §1
SF-295 = experiment: Growth inhibition of human SF295 cells at 10 uM after 48 hrs by coulter counter method; details: SF-295, 48 h, read-out: GI; method in brief: as §1
TK-10 = experiment: Growth inhibition of human TK10 cells at 10 uM after 48 hrs by coulter counter method; details: TK-10, 48 h, read-out: GI; method in brief: as §1
SR = experiment: Growth inhibition of human SR cells at 10 uM after 48 hrs by coulter counter method; details: read-out: GI; method in brief: as §1
CAKI-1 = experiment: Growth inhibition of human Caki1 cells at 10 uM after 48 hrs by coulter counter method; details: CAKI-1, 48 h, read-out: GI; method in brief: as §1

Compound O=C1N=C2SC(c3ccccc3)=NN2C1=O has an inhibition of growth at 10 µM (HL-60(TB)) of less than 10%, an inhibition of growth at 10 µM (NCI/ADR-RES) of less than 10% and an inhibition of growth at 10 µM (BT-549) of less than 10%. For the same compound, the inhibition of growth at 10 µM (SN12C) was less than 10%, the inhibition of growth at 10 µM (UO-31) was 25.7% and the inhibition of growth at 10 µM (UACC-257) was 15.5%. The inhibition of growth at 10 µM (786-0) was less than 10%, the inhibition of growth at 10 µM (M14) was less than 10% and the inhibition of growth at 10 µM (UACC-62) was less than 10%. The inhibition of growth at 10 µM (SK-MEL-5) was less than 10%, the inhibition of growth at 10 µM (A549) was less than 10% and the inhibition of growth at 10 µM (SK-MEL-28) was less than 10%. It also gave an inhibition of growth at 10 µM (HCT-116) of less than 10%, an inhibition of growth at 10 µM (K562) of less than 10% and an inhibition of growth at 10 µM (HT-29) of less than 10%. For the same compound, the inhibition of growth at 10 µM (U-251) was less than 10%, the inhibition of growth at 10 µM (LOX IMVI) was less than 10% and the inhibition of growth at 10 µM (RPMI-8226) was 12.6%. It also gave an inhibition of growth at 10 µM (NCI-H522) of 12.4%, an inhibition of growth at 10 µM (ACHN) of less than 10% and an inhibition of growth at 10 µM (SF-268) of less than 10%. It also gave an inhibition of growth at 10 µM (MDA-MB-468) of less than 10%, an inhibition of growth at 10 µM (OVCAR-8) of less than 10% and an inhibition of growth at 10 µM (A498) of less than 10%. It also gave an inhibition of growth at 10 µM (NCI-H23) of less than 10%, an inhibition of growth at 10 µM (SNB-19) of less than 10% and an inhibition of growth at 10 µM (T47D) of less than 10%. For the same compound, the inhibition of growth at 10 µM (SK-MEL-2) was less than 10%, the inhibition of growth at 10 µM (CCRF-CEM) was less than 10% and the inhibition of growth at 10 µM (PC-3) was 10.7%. It also gave an inhibition of growth at 10 µM (MCF7) of less than 10%, an inhibition of growth at 10 µM (KM12) of less than 10% and an inhibition of growth at 10 µM (MOLT-4) of less than 10%. For the same compound, the inhibition of growth at 10 µM (MDA-MB-435) was less than 10%, the inhibition of growth at 10 µM (NCI-H226) was less than 10% and the inhibition of growth at 10 µM (Malme-3M) was less than 10%. It also gave an inhibition of growth at 10 µM (HCT-15) of less than 10%, an inhibition of growth at 10 µM (NCI-H322M) of 10.8% and an inhibition of growth at 10 µM (SNB-75) of less than 10%. It also gave an inhibition of growth at 10 µM (IGROV-1) of less than 10%, an inhibition of growth at 10 µM (EKVX) of less than 10% and an inhibition of growth at 10 µM (SF-295) of less than 10%. It also gave an inhibition of growth at 10 µM (TK-10) of less than 10%, an inhibition of growth at 10 µM (SR) of less than 10% and an inhibition of growth at 10 µM (CAKI-1) of less than 10%.
